# Source: PubChem BioAssay
# A selection: hits, their analogues and other compounds. The true share with any hit is near 1.1%.
# S1P4 antag = human S1P4 receptor antagonism. O95977. S1P4-expressing cells, antagonist mode, reporter read-out. inhibition, % at 4.98 µM. AID 1510. actives 0.26% (n = 220,000); in the data active = inhibition above about 29%
# Target sequence (O95977 whole entry, looked up): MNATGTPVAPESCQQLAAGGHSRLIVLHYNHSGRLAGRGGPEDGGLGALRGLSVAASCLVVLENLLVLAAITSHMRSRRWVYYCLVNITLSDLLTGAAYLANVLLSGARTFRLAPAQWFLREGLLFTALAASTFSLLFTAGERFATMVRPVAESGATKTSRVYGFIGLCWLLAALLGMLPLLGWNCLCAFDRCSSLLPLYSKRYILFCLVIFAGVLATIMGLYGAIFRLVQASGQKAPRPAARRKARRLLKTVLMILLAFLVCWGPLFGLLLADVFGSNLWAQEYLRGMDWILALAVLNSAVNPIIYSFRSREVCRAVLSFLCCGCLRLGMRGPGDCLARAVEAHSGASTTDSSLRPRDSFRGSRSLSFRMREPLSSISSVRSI
# TNAP act hi DEA = TNAP (human) activation, high acceptor | 200,000 tested, under 10 active | purified TNAP, CDP-star luminescence, 1 M DEA, 30 min; hits give high values; 0 = EDTA background, 1 = DMSO-only activity | activation factor at 20 µM;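 active = activation factor at least 2 at 20 µM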
#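 Dosing: 20 µM single point. System: human TNAP. Amount: TNAP 1/800 final. Incubation: 30 min, room temperature. Read-out: TNAP activation factor scaled between EDTA and DMSO control wells. Signal: luminescence from CDP-star hydrolysis. Medium: 1 M DEA, pH 9.8, Mg2+, Zn2+. Control set: EDTA negative control, DMSO positive control.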
# S1P3 antagonist = antagonists of human S1P3 receptor | Q99500 | CHO S1P3 NFAT-BLA reporter, FRET fluorescence, antagonist mode | inhibition, % at 4.98 µM | actives 0.27% (n = 170,000);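 active = inhibition above the plate cutoff, the mean inhibition of test wells on that plate plus 3 SD, cut at about 28% in these data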;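 note: cells challenged with S1P at its EC80 of 0.8 µM; blue over green emission ratio from cleaved BLA substrate after 4 h stimulation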
# TNAP inh hi DEA = inhibitors of human TNAP at high phosphate acceptor concentration; P05186; purified TNAP, CDP-star luminescence, 1 M DEA; inhibition, % at 20 µM; actives 0.03% (n = 200,000);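 active = over 50% inhibition of tissue-nonspecific alkaline phosphatase at 20 µM in the single-dose screen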
# TNAP inh noacc = inhibitors of human TNAP without phosphate acceptor; purified TNAP, CDP-star luminescence, 30 min; inhibition, % at 20 µM; actives 0.26% (n = 200,000); AID 1012;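 active = tissue-nonspecific alkaline phosphatase inhibition above about 50% at 20 µM in the single-dose screen, limit read from the data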
# S1P4 ag = human S1P4 receptor agonism; O95977; S1P4-expressing cell line, agonist reporter assay; activation, % at 4.98 µM; actives 0.35% (n = 220,000); in the data active = activation above about 11%
# S1P4 ag conf = human S1P4 agonism, confirmation; shares compounds with S1P4 ag; S1P4 agonist cell-based reporter assay; actives 7% (n = 740); activation, % at 4.98 µM; in the data active = activation above about 12%
# S1P1 ag = human S1P1 agonism as S1P4 agonist counter-screen; shares compounds with S1P4 ag; S1P1 agonist cell-based assay, activation; activation, % at 4.98 µM; actives 4% (n = 740); AID 1563; in the data active = activation above about 21%
# Numbers stand for hits; - = inactive; . = no result given.
SMILES,S1P4 antag,TNAP act hi DEA,S1P3 antagonist,TNAP inh hi DEA,TNAP inh noacc,S1P4 ag,S1P4 ag conf,S1P1 ag
CCN(CC)c1ccc(-c2n[nH]c(=S)n2-c2ccccc2)cc1,-,-,-,-,-,12,-,-
CCOC(=O)c1nc(NCCc2ccccc2)sc1C,-,-,-,-,-,30,-,-
Cc1ccc(-c2csc(/C(C#N)=C(\O)CCl)n2)cc1,-,-,-,-,-,20,-,-
COC(=O)C(C)(C)ONC(=O)Nc1ccccc1,-,-,-,-,-,194,-,-
COc1cc(OC)c(S(=O)(=O)NC(C)C)cc1C(=O)O,-,.,-,.,.,-,.,.
Cc1ccc(C2=NNC3(CCOC(C)(C)C3)S2)cc1 (configuration not stated),-,-,-,-,-,-,.,.
Cc1ccc(-c2cc(C(=O)N/N=C/C=C/c3ccccc3)n[nH]2)s1,-,-,-,-,-,-,.,.
O=C(NNc1c2ccccc2nc2ccccc12)C12CC3CC(CC(C3)C1)C2,-,.,-,.,.,13,-,-
Cc1cc(N2CCCC(C(=O)Nc3ccc4c(c3)CCC4)C2)n2ncnc2n1 (configuration not stated),-,-,-,-,-,17,-,-
CCCCC(=O)N/N=C/c1ccc(-c2ccc([N+](=O)[O-])cc2)o1,-,-,-,-,-,-,.,.
Cc1onc(-c2ccccc2)c1C(=O)NCCN1CCOCC1,-,-,-,-,-,17,-,-
Cc1ccccc1OCC(=O)NC(=S)Nc1ccc(N2CCOCC2)c(Cl)c1,-,-,.,-,-,-,.,.
COc1ccc(OC)c(NC(=O)c2ccccc2N(Cc2ccccc2)S(C)(=O)=O)c1,-,-,-,-,-,58,-,-
COC(=O)c1cc(NC(=O)Cc2ccccc2[N+](=O)[O-])cc(C(=O)OC)c1,-,-,.,-,-,-,.,.
CC(OC(=O)c1ccc2c(=O)n3c(nc2c1)CCCCC3)C(=O)Nc1ncc(Cl)cc1Cl (configuration not stated),-,-,-,-,-,11,-,-
COCCCNC(=O)C1CCN(C(=O)Nc2ccc(Cl)cc2)CC1,-,-,-,-,-,61,-,-
Cc1ccccc1C1=NC(C(F)(F)F)(C(F)(F)F)c2c(n(C)c(=O)n(C)c2=O)N1,-,-,-,-,-,-,.,.
Cc1cc(OC(=O)CNC(=O)OC(C)(C)C)c2c(C)cc(=O)oc2c1,-,-,-,-,-,48,-,-
CC1(C(=O)OCC(=O)Nc2ccc3ccccc3c2)CC1(Cl)Cl (configuration not stated),-,-,-,-,-,-,.,.
O=C(N/N=C/c1ccc(-c2cccc([N+](=O)[O-])c2)o1)[C@H]1C[C@@H]1c1ccccc1,-,-,-,-,-,-,.,.
CCn1c(=O)c2c3c(sc2n2c(=S)[nH]nc12)CCC3,-,-,.,-,-,23,-,-
S=c1[nH]ccn1-c1cccc(Cl)c1Cl,-,.,-,.,.,-,.,.
O=[N+]([O-])c1ccc2[nH]c3c(c2c1)CCCC3,-,-,-,-,-,15,-,-
O=C(CN1CCOCC1)Nc1ccc2c(c1)OCCO2,-,.,-,.,.,-,.,.
COc1ccccc1-n1cnnc1SC(C)C(=O)Nc1ccc(NC(C)=O)cc1 (configuration not stated),-,-,-,-,-,-,.,.
SMILES,S1P4 antag,TNAP act hi DEA,S1P3 antagonist,TNAP inh hi DEA,TNAP inh noacc,S1P4 ag,S1P4 ag conf,S1P1 ag
CCOc1ccccc1NS(=O)(=O)c1cn(C)nc1C,-,-,-,-,-,-,.,.
O=C(NCCN1CCOCC1)c1ccc(NC(=O)C2COc3ccccc3O2)cc1 (configuration not stated),-,-,-,-,-,-,.,.
Cc1ccc(C)c(NC(=O)C2CCCN2C(=O)NC2CCCCC2)c1 (configuration not stated),-,-,-,-,-,-,.,.
O=C1COc2ccc(C(=O)COc3ccc([N+](=O)[O-])cc3)cc2N1,-,.,-,.,.,-,.,.
O=C(COC(=O)CCc1nc2ccccc2s1)NC(=O)NCc1ccco1,-,-,-,-,-,17,-,-
COc1ccc(CCN/C=C2/CC(=O)NC2=O)cc1OC,-,-,-,-,-,17,-,-
CCN(CC(=O)NC(C)C)C(=O)c1ccc(Cl)cc1,-,-,-,-,-,18,-,-
COc1ccc(NC(=O)CN2CCC(C(N)=O)(N3CCCCC3)CC2)c(OC)c1,-,-,-,-,-,-,.,.
N#Cc1cnn2ccc(-c3cc(N4CCOCC4)ccc3[N+](=O)[O-])nc12,-,-,-,-,-,14,-,-
